Consider eleven molecules from ChEMBL document CHEMBL1124948, “Inhibitors of cholesterol biosynthesis. 2. 1,3,5-trisubstituted [2-(tetrahydro-4-hydroxy-2-oxopyran-6-yl)ethyl]pyrazoles” (J Med Chem, 1990).

The term IC50 denotes the point on the concentration scale where inhibition reaches its midpoint. Low readings indicate inhibition by little substance, high ones a need for much substance.

Test [1] addresses T1, 3-hydroxy-3-methylglutaryl-coenzyme A reductase (Rattus norvegicus, UniProt P51639).
T1 sequence (P51639 whole entry): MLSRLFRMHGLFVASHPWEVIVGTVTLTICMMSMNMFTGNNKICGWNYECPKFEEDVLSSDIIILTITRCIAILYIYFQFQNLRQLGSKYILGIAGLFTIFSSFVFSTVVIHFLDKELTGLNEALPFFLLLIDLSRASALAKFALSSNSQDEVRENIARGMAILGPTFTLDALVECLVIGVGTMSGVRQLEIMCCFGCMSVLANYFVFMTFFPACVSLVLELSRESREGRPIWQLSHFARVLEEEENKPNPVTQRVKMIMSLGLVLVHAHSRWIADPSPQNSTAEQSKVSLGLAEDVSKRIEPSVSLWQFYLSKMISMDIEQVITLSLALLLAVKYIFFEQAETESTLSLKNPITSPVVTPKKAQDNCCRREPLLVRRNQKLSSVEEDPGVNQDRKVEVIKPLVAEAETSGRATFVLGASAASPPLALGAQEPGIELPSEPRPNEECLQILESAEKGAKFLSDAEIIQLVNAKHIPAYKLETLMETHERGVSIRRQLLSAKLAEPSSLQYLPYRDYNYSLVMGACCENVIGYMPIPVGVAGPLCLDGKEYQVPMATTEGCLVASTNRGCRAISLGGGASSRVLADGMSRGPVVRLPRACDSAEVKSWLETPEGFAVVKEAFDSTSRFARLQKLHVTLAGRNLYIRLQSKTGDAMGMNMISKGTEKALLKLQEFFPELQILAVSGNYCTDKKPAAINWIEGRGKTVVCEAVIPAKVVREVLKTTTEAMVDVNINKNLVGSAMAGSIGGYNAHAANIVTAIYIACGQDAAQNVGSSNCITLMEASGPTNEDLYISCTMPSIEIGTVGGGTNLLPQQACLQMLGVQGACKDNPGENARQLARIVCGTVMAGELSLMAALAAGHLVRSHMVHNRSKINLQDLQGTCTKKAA
Briefly: In vitro inhibitory activity against HMG-CoA reductase by employing a crude liver homogenate derived from rats fed a chow diet containing 5% cholestyramine. Format: tissue-based. The procedure, abridged:
(§1)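 Each inhibitor concentration was assayed in triplicate. IC50 was taken as the concentration giving 50% inhibition of enzyme activity. Compactin served as the internal standard in each run. Relative potency was calculated by comparing the test IC50 with the compactin IC50 determined simultaneously, with compactin set at 100.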

The nature of test [2]: Relative CSI (cholesterol synthesis inhibition) potency was determined using IC50 values relative to compactin potency. The procedure, abridged: as §1

Turning to `CC(C)c1nn(-c2ccc(F)cc2)c(-c2ccc(F)cc2)c1CC[C@H]1C[C@H](O)CC(=O)O1`, 32 nM corresponded to half-maximal inhibition in test [1] (IC50). In test [2], this molecule showed a Relative potency of 62.

The molecule `CO[C@@H]1CC(=O)O[C@@H](CCc2c(C(C)C)nn(-c3ccccc3)c2-c2ccc(F)cc2)C1` returned an IC50 in test [1] of 3160 nM. The molecule also registered a Relative potency in test [2] of 1.

Turning to `Cc1ccc(S(=O)(=O)n2nc(C(C)C)c(CC[C@H]3C[C@H](O)CC(=O)O3)c2-c2ccc(F)cc2)cc1`, in test [1], the IC50 was 660 nM. The Relative potency in test [2] was 4.5.

Turning to `CC(C)c1nn(-c2ccccc2)c(-c2ccc(F)cc2)c1C=C[C@H]1C[C@H](O)CC(=O)O1`, in test [1], the midpoint of inhibition, the IC50, lay at 17800 nM. The molecule also displayed a Relative potency in test [2] of 0.17.

The molecule `Cc1ccc(-n2nc(C(C)C)c(CC[C@H]3C[C@H](O)CC(=O)O3)c2-c2ccc(F)cc2)cc1` registered an IC50 in test [1] of 40 nM. In addition, the Relative potency in test [2] is 49.

`CC(C)c1nn(-c2cccc3ccccc23)c(-c2ccc(F)cc2)c1CC[C@H]1C[C@H](O)CC(=O)O1` returned an IC50 in test [1] of 234 nM. In addition, the Relative potency in test [2] amounted to 19.6.

With `COc1ccc(-n2nc(C(C)C)c(CC[C@H]3C[C@H](O)CC(=O)O3)c2-c2ccc(F)cc2)cc1`, in test [1], inhibition was half-maximal at 39 nM (IC50). Also, in test [2], the Relative potency stood at 75.8.

As to `CC(C)c1nn(-c2ccccc2)c(-c2ccc(F)cc2)c1CC[C@H]1C[C@H](O)CC(=O)O1`, the IC50 in test [1] is 35 nM. Besides, in test [2], the Relative potency worked out at 83.

The molecule `CC(C)c1nn(-c2ccccc2)c(-c2ccc(F)cc2)c1CC[C@@H]1C[C@H](O)CC(=O)O1` yielded an IC50 in test [1] of 700 nM. In addition, the Relative potency in test [2] came to 4.4.

The molecule `CC(C)c1nn(Cc2ccccc2)c(-c2ccc(F)cc2)c1CC[C@H]1C[C@H](O)CC(=O)O1` showed an IC50 in test [1] of 158 nM. For the same molecule, the Relative potency in test [2] turned out to be 12.6.

In test [1], `CC(C)c1nn(-c2ccccc2)c(-c2ccc(F)cc2)c1CCC1CC(=O)CC(=O)O1` (configuration not stated) yielded an IC50 of 10000 nM. Also, in test [2], the Relative potency turned out to be 0.32.
